Source: ChEMBL document CHEMBL1132538, “Potential multifunctional inhibitors of HIV-1 reverse transcriptase. Novel [AZT]-[TSAO-T] and [d4T]-[TSAO-T] heterodimers modified in the linker and in the dideoxynucleoside region” (J Med Chem, 1999)

Legend:
CCRF-CEM [1] = assay: Inhibition of HIV-2 induced cytopathicity against CEM cell; type: functional, cell-based; details: Homo sapiens
Method in brief: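 CEM cells at 4 × 10^5 per mL infected with HIV-2 at ∼100 CCID50 per mL of cell suspension, then mixed 1:1 with serial compound dilutions. Giant cell formation scored microscopically after 4 days.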

MT4 [2] = assay: Inhibition of HIV-2 induced cytopathicity against MT-4 cell; type: functional, cell-based; details: Homo sapiens
Method in brief: (§1)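 HIV-1 or HIV-2 at ~100 CCID50 per mL infecting CEM (4 × 10^5 cells/mL) or MT-4 (3 × 10^5 cells/mL) cells, mixed 1:1 with compound dilutions in microtiter wells. After 4 days, giant cell formation (CEM) or virus-induced cytopathicity (MT-4) scored microscopically.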

CCRF-CEM [3] = assay: Cytostatic concentration against CEM cell; type: functional; details: Homo sapiens
MT4 [4] = assay: Cytostatic concentration against MT-4 cell; type: functional; details: Homo sapiens
MT4 [5] = assay: Inhibition of HIV-1 induced cytopathicity against MT-4 cell; type: functional, cell-based; details: Homo sapiens; method in brief: as §1
CCRF-CEM [6] = assay: Inhibition of HIV-1 induced cytopathicity against CEM cell; type: functional, cell-based; details: Homo sapiens; method in brief: as §1
MT-4 (human) = assay: Cytostatic concentration against MT-4 cell
CEM (human) = assay: Inhibition of HIV-2 induced cytopathicity against CEM cell

SMILES	EC50 (CCRF-CEM [1])	EC50 (MT4 [2])	CC50 (CCRF-CEM [3])	CC50 (MT4 [4])	EC50 (MT4 [5])	EC50 (CCRF-CEM [6])	CC50 (MT-4 (human))	EC50 (CEM (human))
COC(=O)C(C)NP(=O)(OCC1OC(n2cc(C)c(=O)n(CCCCCCBr)c2=O)CC1N=[N+]=[N-])Oc1ccccc1 (stereo unspecified)	> 10 µM	> 10 µM	22 µM	22 µM	> 10 µM	> 10 µM	–	–
Cc1cn([C@@H]2O[C@H](CO[Si](C)(C)C(C)(C)C)C3(OS(=O)(=O)C=C3N)[C@H]2O[Si](C)(C)C(C)(C)C)c(=O)[nH]c1=O (stereo partly specified)	–	> 6 µM	–	–	–	0.05 µM	12 µM	> 6 µM
Cc1cn([C@@H]2O[C@H](CO[Si](C)(C)C(C)(C)C)[C@@]3(OS(=O)(=O)C=C3N)[C@H]2O[Si](C)(C)C(C)(C)C)c(=O)n(CC#Cc2cn([C@@H]3C[C@@H](N=[N+]=[N-])[C@H](CO)O3)c(=O)[nH]c2=O)c1=O	–	> 10 µM	> 250 µM	31 µM	0.33 µM	0.2 µM	–	–
Cc1cn([C@@H]2CC(N=[N+]=[N-])[C@H](CO)O2)c(=O)n(CC#CCn2c(=O)c(C)cn([C@@H]3O[C@H](CO[Si](C)(C)C(C)(C)C)[C@@]4(OS(=O)(=O)C=C4N)[C@H]3O[Si](C)(C)C(C)(C)C)c2=O)c1=O (stereo partly specified)	> 50 µM	> 250 µM	> 250 µM	106 µM	1 µM	0.23 µM	–	–
COC(=O)C(C)NP(=O)(OC[C@H]1C=C[C@@H](n2cc(C)c(=O)n(CCCCCCn3c(=O)c(C)cn([C@@H]4O[C@H](CO[Si](C)(C)C(C)(C)C)[C@@]5(OS(=O)(=O)C=C5N)[C@H]4O[Si](C)(C)C(C)(C)C)c3=O)c2=O)O1)Oc1ccccc1 (stereo partly specified)	> 50 µM	> 50 µM	> 250 µM	37 µM	0.57 µM	0.4 µM	–	–
Cc1cn([C@@H]2C[C@@H](N=[N+]=[N-])[C@H](CO)O2)c(=O)n(C/C=C/Cn2c(=O)c(C)cn([C@@H]3O[C@H](CO[Si](C)(C)C(C)(C)C)[C@@]4(OS(=O)(=O)C=C4N)[C@H]3O[Si](C)(C)C(C)(C)C)c2=O)c1=O	57 µM	> 250 µM	> 250 µM	> 250 µM	0.7 µM	0.34 µM	–	–
Cc1cn([C@@H]2C[C@@H](N=[N+]=[N-])[C@H](CO)O2)c(=O)n(CCOCCn2c(=O)c(C)cn([C@@H]3O[C@H](CO[Si](C)(C)C(C)(C)C)[C@@]4(OS(=O)(=O)C=C4N)[C@H]3O[Si](C)(C)C(C)(C)C)c2=O)c1=O	> 50 µM	> 250 µM	> 250 µM	> 250 µM	0.31 µM	0.18 µM	–	–
COC(=O)C(C)NP(=O)(OC[C@@H]1O[C@H](n2cc(C)c(=O)n(CCCCCCn3c(=O)c(C)cn([C@@H]4O[C@H](CO[Si](C)(C)C(C)(C)C)[C@@]5(OS(=O)(=O)C=C5N)[C@H]4O[Si](C)(C)C(C)(C)C)c3=O)c2=O)C[C@H]1O)Oc1ccccc1 (stereo partly specified)	> 50 µM	> 50 µM	104 µM	25 µM	0.93 µM	0.25 µM	–	–
Cc1cn([C@@H]2O[C@H](CO[Si](C)(C)C(C)(C)C)[C@@]3(OS(=O)(=O)C=C3N)[C@H]2O[Si](C)(C)C(C)(C)C)c(=O)n(CC#Cc2cn([C@@H]3C=C[C@H](CO)O3)c(=O)[nH]c2=O)c1=O	> 10 µM	> 10 µM	21 µM	8 µM	0.18 µM	0.11 µM	–	–
COC(=O)C(C)NP(=O)(OC[C@@H]1O[C@H](n2cc(C)c(=O)n(CCCn3c(=O)c(C)cn([C@@H]4O[C@H](CO[Si](C)(C)C(C)(C)C)[C@@]5(OS(=O)(=O)C=C5N)[C@H]4O[Si](C)(C)C(C)(C)C)c3=O)c2=O)C[C@H]1O)Oc1ccccc1 (stereo partly specified)	> 50 µM	> 50 µM	> 250 µM	31 µM	0.33 µM	0.25 µM	–	–
COC(=O)C(C)NP(=O)(OC[C@H]1C=C[C@@H](n2cc(C)c(=O)n(CCCn3c(=O)c(C)cn([C@@H]4O[C@H](CO[Si](C)(C)C(C)(C)C)[C@@]5(OS(=O)(=O)C=C5N)[C@H]4O[Si](C)(C)C(C)(C)C)c3=O)c2=O)O1)Oc1ccccc1 (stereo partly specified)	15 µM	26 µM	123 µM	28 µM	0.18 µM	0.17 µM	–	–
COC(=O)C(C)NP(=O)(OC[C@@H]1O[C@H](n2cc(C)c(=O)n(CCCn3c(=O)c(C)cn([C@@H]4O[C@H](CO[Si](C)(C)C(C)(C)C)[C@@]5(OS(=O)(=O)C=C5N)[C@H]4O[Si](C)(C)C(C)(C)C)c3=O)c2=O)C[C@H]1N=[N+]=[N-])Oc1ccccc1 (stereo partly specified)	> 250 µM	> 250 µM	> 250 µM	> 250 µM	3.2 µM	0.65 µM	–	–
Cc1cn([C@@H]2O[C@H](CO[Si](C)(C)C(C)(C)C)[C@@]3(OS(=O)(=O)C=C3N)[C@H]2O[Si](C)(C)C(C)(C)C)c(=O)n(CC#CC#CCn2c(=O)c(C)cn([C@H]3O[C@@H](CO[Si](C)(C)C(C)(C)C)[C@]4(OS(=O)(=O)C=C4N)[C@@H]3O[Si](C)(C)C(C)(C)C)c2=O)c1=O	> 250 µM	> 250 µM	> 250 µM	65 µM	> 50 µM	> 50 µM	–	–
Cc1cn([C@@H]2O[C@H](CO[Si](C)(C)C(C)(C)C)[C@@]3(OS(=O)(=O)C=C3N)[C@H]2O[Si](C)(C)C(C)(C)C)c(=O)n(CC#Cc2cn([C@@H]3C[C@@H](O)[C@H](CO)O3)c(=O)[nH]c2=O)c1=O	> 10 µM	> 10 µM	21 µM	15 µM	0.44 µM	0.55 µM	–	–
COC(=O)C(C)NP(=O)(OC[C@@H]1O[C@H](n2cc(C)c(=O)n(CCCCCCn3c(=O)c(C)cn([C@@H]4O[C@H](CO[Si](C)(C)C(C)(C)C)[C@@]5(OS(=O)(=O)C=C5N)[C@H]4O[Si](C)(C)C(C)(C)C)c3=O)c2=O)C[C@H]1N=[N+]=[N-])Oc1ccccc1 (stereo partly specified)	> 250 µM	> 250 µM	> 250 µM	> 250 µM	–	1.7 µM	–	–
Cc1cn([C@@H]2O[C@H](CO[Si](C)(C)C(C)(C)C)[C@@]3(OS(=O)(=O)C=C3N)[C@H]2O[Si](C)(C)C(C)(C)C)c(=O)n(CCCn2c(=O)c(C)cn([C@H]3C[C@H](N=[N+]=[N-])[C@@H](CO)O3)c2=O)c1=O	–	–	> 100 µM	> 100 µM	0.38 µM	0.09 µM	–	–
COC(=O)C(C)NP(=O)(OCC1OC(n2cc(C)c(=O)n(CCCBr)c2=O)CC1N=[N+]=[N-])Oc1ccccc1 (stereo unspecified)	> 50 µM	> 50 µM	41 µM	44 µM	> 50 µM	> 50 µM	–	–
